The text below walks through data of ChEMBL document CHEMBL2034880, “Synthesis and biological evaluation of pyrimidine-based dual inhibitors of human epidermal growth factor receptor 1 (HER-1) and HER-2 tyrosine kinases” (J Med Chem, 2012).

As a reminder, the half-life is the time in which the quantity being followed falls by half. A high value points to slow decline. For orientation: IC50 means the concentration that gives 50% inhibition.

The structures appear in SMILES notation.

Data set [1] in a line: Half life in human liver microsomes at 5 uM. As to conditions: liver microsomes. (In general: Liver microsomes are a subcellular fraction often used to study metabolism.)
A short description of data set [2]: Half life in rat liver microsomes at 5 uM. Particulars: liver microsomes.
A short description of data set [3]: Half life in dog liver microsomes at 5 uM. Particulars: liver microsomes.
Another data set deals with SK-BR-3. Nature of the data set: Cytotoxicity against human SKBR3 cells overexpressing HER-2 gene after 72 hrs by SRB assay. In kind it is functional, cell-based. As to conditions: SK-BR-3, 72 h. An outline of the steps: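 A431 and SK-Br3 cells grown in DMEM (4.5 g/L glucose, 1.5 g/L sodium bicarbonate) with 10% FBS at 37 °C, humidified 5% CO2. Proliferation/growth inhibition IC50 values are means of three independent experiments, each run in duplicate.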
On the technique in general: The SRB assay estimates cell density from bound dye.

A short description of data set [4]: Half life in mouse liver microsomes at 5 uM. Particulars: liver microsomes.
Data set [5] deals with Receptor tyrosine-protein kinase erbB-2 (Homo sapiens, UniProt P04626). Nature of the data set: Inhibition of HER2 preincubated for 10 mins followed by incubation for 30 mins by fluorescence polarization assay. Background: In fluorescence polarisation assays a small probe gives low polarisation when free and higher when bound to something large.
For data set [6], the target named is Receptor tyrosine-protein kinase erbB-4 (Homo sapiens, UniProt Q15303). Briefly: Inhibition of HER4 preincubated for 10 mins followed by incubation for 30 mins by fluorescence polarization assay.
Receptor tyrosine-protein kinase erbB-4, sequence (Q15303 whole entry): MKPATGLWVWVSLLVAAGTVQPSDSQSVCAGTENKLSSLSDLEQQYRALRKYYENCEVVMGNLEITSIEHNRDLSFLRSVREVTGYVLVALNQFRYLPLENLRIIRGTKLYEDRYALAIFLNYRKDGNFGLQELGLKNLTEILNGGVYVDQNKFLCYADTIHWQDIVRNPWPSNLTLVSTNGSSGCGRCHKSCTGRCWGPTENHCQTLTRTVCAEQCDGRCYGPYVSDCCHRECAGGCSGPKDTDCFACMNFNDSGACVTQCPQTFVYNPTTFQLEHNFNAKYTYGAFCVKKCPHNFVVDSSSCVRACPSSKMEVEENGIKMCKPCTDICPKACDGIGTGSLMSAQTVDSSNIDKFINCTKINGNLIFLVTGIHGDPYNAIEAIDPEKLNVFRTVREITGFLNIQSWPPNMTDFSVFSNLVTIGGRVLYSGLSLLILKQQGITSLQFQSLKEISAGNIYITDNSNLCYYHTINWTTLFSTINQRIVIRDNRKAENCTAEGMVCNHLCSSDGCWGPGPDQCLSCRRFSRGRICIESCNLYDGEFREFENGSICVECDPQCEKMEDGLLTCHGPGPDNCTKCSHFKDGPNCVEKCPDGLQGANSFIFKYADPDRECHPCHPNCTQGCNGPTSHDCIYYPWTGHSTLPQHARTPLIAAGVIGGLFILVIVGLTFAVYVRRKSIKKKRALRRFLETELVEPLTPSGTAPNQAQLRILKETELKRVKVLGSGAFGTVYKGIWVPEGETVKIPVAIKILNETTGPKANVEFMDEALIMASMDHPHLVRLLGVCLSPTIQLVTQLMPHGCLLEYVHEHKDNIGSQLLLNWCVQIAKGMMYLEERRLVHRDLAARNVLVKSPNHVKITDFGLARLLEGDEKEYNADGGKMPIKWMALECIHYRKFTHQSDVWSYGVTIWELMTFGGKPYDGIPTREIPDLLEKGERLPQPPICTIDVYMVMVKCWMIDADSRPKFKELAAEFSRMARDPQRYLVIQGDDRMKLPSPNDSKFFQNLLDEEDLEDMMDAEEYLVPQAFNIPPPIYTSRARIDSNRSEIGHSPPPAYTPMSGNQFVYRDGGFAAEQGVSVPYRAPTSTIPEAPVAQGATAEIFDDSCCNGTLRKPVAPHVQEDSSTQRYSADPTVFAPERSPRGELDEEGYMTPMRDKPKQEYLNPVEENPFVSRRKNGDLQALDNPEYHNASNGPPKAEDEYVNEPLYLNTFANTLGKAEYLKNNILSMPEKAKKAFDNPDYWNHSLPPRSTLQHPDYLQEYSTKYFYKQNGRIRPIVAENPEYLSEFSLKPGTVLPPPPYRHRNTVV
In data set [7] the target is Tyrosine-protein kinase ABL1 (Homo sapiens, UniProt P00519). Nature of the data set: Inhibition of Abl.
In data set [8] the target is 5'-AMP-activated protein kinase catalytic subunit alpha-1 (Homo sapiens, UniProt Q13131). Nature of the data set: Inhibition of AMPKalpha1.
5'-AMP-activated protein kinase catalytic subunit alpha-1, sequence (Q13131 whole entry): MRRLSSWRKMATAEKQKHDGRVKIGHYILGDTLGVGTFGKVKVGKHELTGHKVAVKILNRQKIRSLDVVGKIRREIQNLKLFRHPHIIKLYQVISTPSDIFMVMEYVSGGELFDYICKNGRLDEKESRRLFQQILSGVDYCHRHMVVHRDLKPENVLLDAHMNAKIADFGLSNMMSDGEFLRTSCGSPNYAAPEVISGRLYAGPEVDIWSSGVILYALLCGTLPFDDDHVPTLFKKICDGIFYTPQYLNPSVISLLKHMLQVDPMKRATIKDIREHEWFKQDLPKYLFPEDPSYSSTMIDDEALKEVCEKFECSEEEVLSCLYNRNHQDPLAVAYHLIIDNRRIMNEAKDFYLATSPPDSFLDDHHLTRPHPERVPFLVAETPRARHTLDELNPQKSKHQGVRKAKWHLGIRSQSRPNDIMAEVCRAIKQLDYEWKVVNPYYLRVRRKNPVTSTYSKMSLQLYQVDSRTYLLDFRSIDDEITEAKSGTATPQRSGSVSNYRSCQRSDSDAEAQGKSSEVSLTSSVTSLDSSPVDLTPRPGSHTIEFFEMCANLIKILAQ
The next data set deals with Aurora kinase A (Homo sapiens, UniProt O14965). Briefly: Inhibition of Aurora A.
For data set [9], the target named is Cyclin-dependent kinase 1/cyclin B1 (Homo sapiens, UniProt P06493). Nature of the data set: Inhibition of CDK1/cyclin B. In kind it is protein-complex assay.
The target in data set [10] is Mast/stem cell growth factor receptor Kit (Homo sapiens, UniProt P10721). Briefly: Inhibition of cKIT.
Mast/stem cell growth factor receptor Kit, sequence (P10721 whole entry): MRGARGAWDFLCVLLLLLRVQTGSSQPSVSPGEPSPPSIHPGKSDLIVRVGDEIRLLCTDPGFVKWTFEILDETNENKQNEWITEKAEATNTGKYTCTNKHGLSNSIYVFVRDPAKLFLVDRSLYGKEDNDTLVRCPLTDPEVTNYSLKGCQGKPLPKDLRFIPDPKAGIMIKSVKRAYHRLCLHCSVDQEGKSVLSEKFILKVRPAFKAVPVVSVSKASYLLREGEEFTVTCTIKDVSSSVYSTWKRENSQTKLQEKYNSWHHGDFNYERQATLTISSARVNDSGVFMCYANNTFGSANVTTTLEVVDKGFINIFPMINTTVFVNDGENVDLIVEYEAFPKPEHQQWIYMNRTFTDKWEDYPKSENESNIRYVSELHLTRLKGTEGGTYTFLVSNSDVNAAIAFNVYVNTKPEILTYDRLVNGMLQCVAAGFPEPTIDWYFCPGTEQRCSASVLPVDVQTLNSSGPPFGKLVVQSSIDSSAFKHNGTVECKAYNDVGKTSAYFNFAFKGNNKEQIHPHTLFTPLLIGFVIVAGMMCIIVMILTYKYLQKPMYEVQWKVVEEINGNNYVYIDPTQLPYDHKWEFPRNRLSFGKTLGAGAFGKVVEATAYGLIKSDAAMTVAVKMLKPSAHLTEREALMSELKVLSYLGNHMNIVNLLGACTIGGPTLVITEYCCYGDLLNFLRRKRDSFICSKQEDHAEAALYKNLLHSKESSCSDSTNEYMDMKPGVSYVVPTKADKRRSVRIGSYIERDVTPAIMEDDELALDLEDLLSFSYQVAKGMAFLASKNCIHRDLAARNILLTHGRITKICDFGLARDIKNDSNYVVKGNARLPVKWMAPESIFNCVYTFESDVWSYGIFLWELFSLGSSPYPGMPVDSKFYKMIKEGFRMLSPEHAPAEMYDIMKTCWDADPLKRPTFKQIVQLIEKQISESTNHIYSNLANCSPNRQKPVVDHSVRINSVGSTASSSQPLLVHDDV
A further data set concerns the target Focal adhesion kinase 1 (Homo sapiens, UniProt Q05397). Nature of the data set: Inhibition of FAK.
Data set [11] addresses Fibroblast growth factor receptor 1 (Homo sapiens, UniProt P11362). Nature of the data set: Inhibition of FGFR1.
Data set [12] concerns the target Vascular endothelial growth factor receptor 1 (Homo sapiens, UniProt P17948). Briefly: Inhibition of Flt1.
For data set [13], the target named is Receptor-type tyrosine-protein kinase FLT3 (Homo sapiens, UniProt P36888). Nature of the data set: Inhibition of Flt3.
The target in data set [14] is Insulin-like growth factor 1 receptor (Homo sapiens, UniProt P08069). Nature of the data set: Inhibition of IGF-1R.
The target in a further data set is Insulin receptor (Homo sapiens, UniProt P06213). Nature of the data set: Inhibition of IR.
The target in data set [15] is Tyrosine-protein kinase JAK2 (Homo sapiens, UniProt O60674). Briefly: Inhibition of JAK2.
In data set [16] the target is Serine/threonine-protein kinase STK11 (Homo sapiens, UniProt Q15831). Briefly: Inhibition of LKB1.
Serine/threonine-protein kinase STK11, sequence (Q15831 whole entry): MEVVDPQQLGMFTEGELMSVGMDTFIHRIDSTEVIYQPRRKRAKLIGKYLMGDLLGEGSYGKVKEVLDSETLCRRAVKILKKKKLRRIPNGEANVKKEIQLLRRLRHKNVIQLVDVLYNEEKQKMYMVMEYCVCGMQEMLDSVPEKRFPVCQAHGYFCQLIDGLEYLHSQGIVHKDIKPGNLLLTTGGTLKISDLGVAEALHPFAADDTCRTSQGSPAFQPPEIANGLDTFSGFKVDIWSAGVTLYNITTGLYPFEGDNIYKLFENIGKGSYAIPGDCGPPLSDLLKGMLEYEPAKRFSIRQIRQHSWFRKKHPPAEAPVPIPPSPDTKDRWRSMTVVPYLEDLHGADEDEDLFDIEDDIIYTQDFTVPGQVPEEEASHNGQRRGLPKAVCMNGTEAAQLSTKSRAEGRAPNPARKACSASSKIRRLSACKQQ
For data set [17], the target named is Dual specificity mitogen-activated protein kinase kinase 1 (Homo sapiens, UniProt Q02750). Briefly: Inhibition of MEK1.
Dual specificity mitogen-activated protein kinase kinase 1, sequence (Q02750 whole entry): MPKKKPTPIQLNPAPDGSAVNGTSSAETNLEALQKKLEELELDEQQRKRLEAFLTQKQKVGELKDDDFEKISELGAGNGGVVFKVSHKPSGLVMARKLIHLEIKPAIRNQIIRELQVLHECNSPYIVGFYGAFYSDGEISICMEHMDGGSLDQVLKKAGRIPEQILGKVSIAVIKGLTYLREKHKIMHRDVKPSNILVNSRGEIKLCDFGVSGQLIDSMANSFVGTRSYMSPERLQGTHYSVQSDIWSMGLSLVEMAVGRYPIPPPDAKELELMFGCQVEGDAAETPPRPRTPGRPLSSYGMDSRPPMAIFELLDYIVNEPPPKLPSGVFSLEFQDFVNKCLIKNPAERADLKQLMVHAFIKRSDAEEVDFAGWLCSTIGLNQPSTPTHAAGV
Data set [18] concerns the target Hepatocyte growth factor receptor (Homo sapiens, UniProt P08581). Nature of the data set: Inhibition of MET.
For data set [19], the target named is Platelet-derived growth factor receptor alpha (Homo sapiens, UniProt P16234). Briefly: Inhibition of PDGFRalpha.
Data set [20] deals with Platelet-derived growth factor receptor beta (Homo sapiens, UniProt P09619). Briefly: Inhibition of PDGFRbeta.
Data set [21] deals with Tyrosine-protein kinase SYK (Homo sapiens, UniProt P43405). Briefly: Inhibition of Syk.
The target in data set [22] is Serine/threonine-protein kinase pim-1 (Homo sapiens, UniProt P11309). Nature of the data set: Inhibition of PIM1.
Serine/threonine-protein kinase pim-1, sequence (P11309 whole entry): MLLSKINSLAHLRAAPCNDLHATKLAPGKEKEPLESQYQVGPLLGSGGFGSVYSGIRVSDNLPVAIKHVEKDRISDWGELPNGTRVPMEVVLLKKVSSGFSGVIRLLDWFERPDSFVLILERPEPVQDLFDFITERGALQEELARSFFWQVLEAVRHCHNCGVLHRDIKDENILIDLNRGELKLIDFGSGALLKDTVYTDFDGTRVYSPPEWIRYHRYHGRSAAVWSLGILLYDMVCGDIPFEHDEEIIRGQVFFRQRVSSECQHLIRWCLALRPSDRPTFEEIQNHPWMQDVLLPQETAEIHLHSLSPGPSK
A short description of data set [23]: Cytotoxicity against human MDA-MB-175 cells expressing Src, Ret and low HER-2 after 72 hrs by SRB assay. The class given is functional, cell-based. Summed up: (§1)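 Culture conditions: MDA-MB-361 and MDA-MB-453 grown in L-15 without CO2. NCI-N87, NCI-H1781 and NCI-H1975 grown in RPMI with 1 mM sodium pyruvate under 5% CO2. JIMT-1 grown in DMEM (4.5 g/L glucose) under 5% CO2. MDA-MB-175 grown in L-15 without CO2. All media contained 10% FBS and 1% penicillin-streptomycin, 37 °C. Growth inhibition/GI50 read-out was run per a cited earlier protocol.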

For another data set, the system named is MDA-MB-361. Briefly: Cytotoxicity against ER activated human MDA-MB-361 cells expressing Her-2, Src and PIK3CA mutant after 72 hrs by SRB assay. In kind it is functional, cell-based. Particulars: MDA-MB-361, 72 h. Summed up:
as §1

The next data set relates to MDA-MB-453. Briefly: Cytotoxicity against PTEN-deficient human MDA-MB-453 cells expressing HER-2, and PIK3CA mutant after 72 hrs by SRB assay. As to conditions: MDA-MB-453, 72 h. The class given is functional, cell-based. An outline of the steps:
as §1

The nature of data set [24]: Cytotoxicity against human JIMT1 cells expressing low HER-2 after 72 hrs by SRB assay. In kind it is functional, cell-based. As to conditions: JIMT-1, 72 h. An outline of the steps: as §1
The nature of data set [25]: Cytotoxicity against human NCI-H1781 cells expressing HER-2 G776insV_G/C after 72 hrs by SRB assay. The class given is functional, cell-based. Particulars: NCI-H1781, 72 h. Summed up:
as §1

Another data set concerns NCI-N87. Briefly: Cytotoxicity against human NCI-N87 cells expressing HER-2 after 72 hrs by SRB assay. The class given is functional, cell-based. As to conditions: NCI-N87, 72 h. Summed up:
as §1

The next data set concerns NCI-H1975. Nature of the data set: Cytotoxicity against human NCI-H1975 cells expressing EGFR L858R/T790M mutant after 72 hrs by SRB assay. In kind it is functional, cell-based. As to conditions: NCI-H1975, 72 h. An outline of the steps: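 NCI-N87, NCI-H1781 and NCI-H1975 grown in RPMI with 1 mM sodium pyruvate under 5% CO2. JIMT-1 grown in DMEM (4.5 g/L glucose) under 5% CO2. All media contained 10% FBS and 1% penicillin-streptomycin, 37 °C. Growth inhibition/GI50 read-out was run per a cited earlier protocol.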

Focal adhesion kinase 1, sequence (Q05397 whole entry): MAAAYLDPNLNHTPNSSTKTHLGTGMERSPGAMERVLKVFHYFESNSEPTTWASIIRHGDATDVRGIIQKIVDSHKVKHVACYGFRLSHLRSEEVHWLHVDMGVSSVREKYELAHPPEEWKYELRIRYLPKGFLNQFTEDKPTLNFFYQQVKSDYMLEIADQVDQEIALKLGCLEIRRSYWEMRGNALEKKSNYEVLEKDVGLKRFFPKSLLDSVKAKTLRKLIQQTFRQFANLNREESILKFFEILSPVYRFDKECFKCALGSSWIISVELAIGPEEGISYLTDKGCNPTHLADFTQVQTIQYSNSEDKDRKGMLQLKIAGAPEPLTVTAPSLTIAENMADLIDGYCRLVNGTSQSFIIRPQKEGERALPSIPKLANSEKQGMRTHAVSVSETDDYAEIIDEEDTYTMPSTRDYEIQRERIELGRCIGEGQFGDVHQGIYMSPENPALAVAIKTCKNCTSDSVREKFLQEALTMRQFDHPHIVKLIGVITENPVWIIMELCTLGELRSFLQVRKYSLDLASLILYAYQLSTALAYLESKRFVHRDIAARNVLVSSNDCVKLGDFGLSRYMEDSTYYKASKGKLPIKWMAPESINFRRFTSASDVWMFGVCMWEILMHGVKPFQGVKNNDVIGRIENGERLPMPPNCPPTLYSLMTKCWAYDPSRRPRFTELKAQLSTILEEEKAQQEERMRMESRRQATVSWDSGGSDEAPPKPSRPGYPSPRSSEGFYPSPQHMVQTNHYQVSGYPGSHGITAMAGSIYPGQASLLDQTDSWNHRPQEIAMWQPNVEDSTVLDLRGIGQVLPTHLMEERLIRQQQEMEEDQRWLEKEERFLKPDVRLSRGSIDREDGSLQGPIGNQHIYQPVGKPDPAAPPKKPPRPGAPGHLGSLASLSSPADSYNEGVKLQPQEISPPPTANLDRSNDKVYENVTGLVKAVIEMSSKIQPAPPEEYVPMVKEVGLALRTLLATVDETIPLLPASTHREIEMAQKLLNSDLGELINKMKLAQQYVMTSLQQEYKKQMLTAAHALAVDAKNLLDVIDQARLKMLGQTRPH

Turning to `C=CC(=O)NCc1coc(-c2c(N)ncnc2Nc2ccc(OCc3ccccn3)c(Cl)c2)n1`, the half-life at 5 µM was found to be 25 min in [1], 23 min in data set [2], 46 min in [3] and 17 min in data set [4]. In addition, the IC50 was 0.7 nM in the data set with SK-BR-3; 22.4 nM in data set [5]; 4 nM in data set [6]; greater than 3 µM in data set [7]; greater than 3 µM in [8]; greater than 3 µM at Aurora kinase A. In addition, the IC50 (in [9]; in data set [10]; against Focal adhesion kinase 1; in data set [11]; in data set [12]; in data set [13]) was greater than 3 µM each time. Further, the IC50 (in data set [14]; against Insulin receptor; in data set [15]; in data set [16]; in data set [17]; in data set [18]) was greater than 3 µM in each case. For the same compound, the IC50 is greater than 3 µM in [19]; greater than 3 µM in [20]; greater than 3 µM in [21]; greater than 3 µM in [22]; 1.6 nM in [23]; 562 nM in the data set on MDA-MB-361. Further, the IC50 was determined as 5 nM in the data set with MDA-MB-453, 1880 nM in [24] and 22 nM in [25].
With `CS(=O)(=O)CCNCc1ccc(-c2ccc3ncnc(Nc4ccc(OCc5cccc(F)c5)c(Cl)c4)c3c2)o1` [LAPATINIB], the IC50 in [23] is 44.4 nM; with MDA-MB-361 it was 1030 nM; in the data set with MDA-MB-453, 555 nM; in data set [24] it was greater than 10000 nM; in the data set with NCI-N87 it was 36 nM; in data set [25], 3050 nM. In the data set with NCI-H1975, this compound registered an IC50 greater than 1000 nM.
